Test results as given in ChEMBL document CHEMBL1142894, “Preparation of 5-aryl-3-alkylthio-l,2,4-triazoles and corresponding sulfones with antiinflammatory-analgesic activity” (Bioorg Med Chem, 2007).
Activity calls are given as the source filed them. The calls are words filed in the database; no cut-off is given here.

Experiments:
Mus musculus [1] = assay: Antiinflammatory activity against carrageenan-induced paw edema in Swiss albino mouse assessed as swelling thickness at 100 mg/kg, po after 90 mins; type: functional
Procedure, shortened: (§1)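 Oral dosing in 0.5% CMC; vehicle to controls. Then carrageenan (0.5 mg/25 ll, freshly suspended in 154 mM saline) injected into the right hind paw subplantar tissue; saline into the left paw. Right-left footpad thickness difference measured by dial gauge calliper every 90 min over 6 h. Inhibition % is relative to vehicle control. n = 6; mean ± SEM.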

Mus musculus [2] = assay: Antiinflammatory activity against carrageenan-induced paw edema in Swiss albino mouse assessed as swelling thickness at 100 mg/kg, po after 180 mins; type: functional; procedure, shortened: as §1
Mus musculus [3] = assay: Antiinflammatory activity against carrageenan-induced paw edema in Swiss albino mouse assessed as swelling thickness at 100 mg/kg, po after 270 mins; type: functional; procedure, shortened: as §1
Mus musculus [4] = assay: Antiinflammatory activity against carrageenan-induced paw edema in Swiss albino mouse assessed as swelling thickness at 100 mg/kg, po after 360 mins; type: functional; procedure, shortened: as §1
Mus musculus [5] = assay: Inhibition of carrageenan-induced paw edema in Swiss albino mouse at 100 mg/kg, po after 90 mins relative to control; type: functional; conditions: 1.5 h; procedure, shortened: as §1
Mus musculus [6] = assay: Inhibition of carrageenan-induced paw edema in Swiss albino mouse at 100 mg/kg, po after 180 mins relative to control; type: functional; conditions: 3 h; procedure, shortened: as §1
Mus musculus [7] = assay: Inhibition of carrageenan-induced paw edema in Swiss albino mouse at 100 mg/kg, po after 270 mins relative to control; type: functional; conditions: 4.5 h; procedure, shortened: as §1
Mus musculus [8] = assay: Inhibition of carrageenan-induced paw edema in Swiss albino mouse at 100 mg/kg, po after 360 mins relative to control; type: functional; conditions: 6 h; procedure, shortened: as §1
Mus musculus [9] = assay: Analgesic activity against p-benzoquinone-induced abdominal constriction in Swiss albino mouse assessed as number of writhings at 25 mg/kg, po; type: functional, Abdomen
Procedure, shortened: (§2)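 Test samples given orally in 0.5% CMC; vehicle to controls. 60 min later, 2.5% (v/v) p-benzoquinone in distilled water, 0.1 ml/10 g, given i.p. Mice housed singly; writhes counted for 15 min starting 5 min after injection. Activity is % change from vehicle controls. n = 6; mean ± SEM.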

Mus musculus [10] = assay: Analgesic activity against p-benzoquinone-induced abdominal constriction in Swiss albino mouse assessed as number of writhings at 50 mg/kg, po; type: functional, Abdomen; procedure, shortened: as §2
Mus musculus [11] = assay: Analgesic activity against p-benzoquinone-induced abdominal constriction in Swiss albino mouse assessed as number of writhings at 100 mg/kg, po; type: functional, Abdomen; procedure, shortened: as §2
Mus musculus [12] = assay: Analgesic activity against p-benzoquinone-induced abdominal constriction in Swiss albino mouse assessed as number of writhings at 200 mg/kg, po; type: functional, Abdomen; procedure, shortened: as §2
Mus musculus [13] = assay: Inhibition of p-benzoquinone-induced writhing in Swiss albino mouse at 25 mg/kg, po relative to control; type: functional
Procedure, shortened: (§3)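 Mice, n = 6 per group, dosed orally with a suspension in 0.5% sodium CMC. 60 min later, 0.1 ml/10 g of 2.5% […] p-benzoquinone in distilled water given ip. Abdominal writhes counted per animal for 15 min, starting 5 min after injection. Expressed as % change in mean writhing count versus vehicle controls.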

Mus musculus [14] = assay: Inhibition of p-benzoquinone-induced writhing in Swiss albino mouse at 50 mg/kg, po relative to control; type: functional; procedure, shortened: as §3
Mus musculus [15] = assay: Inhibition of p-benzoquinone-induced writhing in Swiss albino mouse at 100 mg/kg, po relative to control; type: functional; procedure, shortened: as §3
Mus musculus [16] = assay: Inhibition of p-benzoquinone-induced writhing in Swiss albino mouse at 200 mg/kg, po relative to control; type: functional; procedure, shortened: as §3
Mus musculus [17] = assay: Gastric-ulcerogenic effect in Swiss albino mouse assessed as lesions at 25 mg/kg, po; type: functional, organism-based; design: dose 25 mg/kg
Procedure, shortened: (§4)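 Mice killed under deep ether anesthesia 3 h after the writhing test; the oral dose in 0.5% CMC was the one used in that test. Stomachs removed, opened along the great curvature and examined under a dissecting microscope for lesions or bleeding. Reported as ratio of ulceration; n = 6.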

Mus musculus [18] = assay: Gastric-ulcerogenic effect in Swiss albino mouse assessed as lesions at 50 mg/kg, po; type: functional, organism-based; design: dose 50 mg/kg; procedure, shortened: as §4
Mus musculus [19] = assay: Gastric-ulcerogenic effect in Swiss albino mouse assessed as lesions at 100 mg/kg, po; type: functional, organism-based; design: dose 100 mg/kg; procedure, shortened: as §4
Mus musculus [20] = assay: Antiinflammatory activity against carrageenan-induced paw edema in Swiss albino mouse assessed as swelling thickness at 25 mg/kg, po after 90 mins; type: functional; procedure, shortened: as §1
Mus musculus [21] = assay: Antiinflammatory activity against carrageenan-induced paw edema in Swiss albino mouse assessed as swelling thickness at 25 mg/kg, po after 180 mins; type: functional; procedure, shortened: as §1
Mus musculus [22] = assay: Antiinflammatory activity against carrageenan-induced paw edema in Swiss albino mouse assessed as swelling thickness at 25 mg/kg, po after 270 mins; type: functional; procedure, shortened: as §1
Mus musculus [23] = assay: Antiinflammatory activity against carrageenan-induced paw edema in Swiss albino mouse assessed as swelling thickness at 25 mg/kg, po after 360 mins; type: functional; procedure, shortened: as §1
Mus musculus [24] = assay: Antiinflammatory activity against carrageenan-induced paw edema in Swiss albino mouse assessed as swelling thickness at 50 mg/kg, po after 180 mins; type: functional; procedure, shortened: as §1
Mus musculus [25] = assay: Antiinflammatory activity against carrageenan-induced paw edema in Swiss albino mouse assessed as swelling thickness at 50 mg/kg, po after 270 mins; type: functional; procedure, shortened: as §1
Mus musculus [26] = assay: Antiinflammatory activity against carrageenan-induced paw edema in Swiss albino mouse assessed as swelling thickness at 50 mg/kg, po after 360 mins; type: functional; procedure, shortened: as §1
Mus musculus [27] = assay: Antiinflammatory activity against carrageenan-induced paw edema in Swiss albino mouse assessed as swelling thickness at 200 mg/kg, po after 90 mins; type: functional; procedure, shortened: as §1
Mus musculus [28] = assay: Antiinflammatory activity against carrageenan-induced paw edema in Swiss albino mouse assessed as swelling thickness at 200 mg/kg, po after 180 mins; type: functional; procedure, shortened: as §1
Mus musculus [29] = assay: Antiinflammatory activity against carrageenan-induced paw edema in Swiss albino mouse assessed as swelling thickness at 200 mg/kg, po after 270 mins; type: functional; procedure, shortened: as §1
Mus musculus [30] = assay: Antiinflammatory activity against carrageenan-induced paw edema in Swiss albino mouse assessed as swelling thickness at 200 mg/kg, po after 360 mins; type: functional; procedure, shortened: as §1
Mus musculus [31] = assay: Inhibition of carrageenan-induced paw edema in Swiss albino mouse at 25 mg/kg, po after 90 mins relative to control; type: functional; conditions: 1.5 h; procedure, shortened: as §1
Mus musculus [32] = assay: Inhibition of carrageenan-induced paw edema in Swiss albino mouse at 25 mg/kg, po after 180 mins relative to control; type: functional; conditions: 3 h; procedure, shortened: as §1
Mus musculus [33] = assay: Inhibition of carrageenan-induced paw edema in Swiss albino mouse at 25 mg/kg, po after 270 mins relative to control; type: functional; conditions: 4.5 h; procedure, shortened: as §1
Mus musculus [34] = assay: Inhibition of carrageenan-induced paw edema in Swiss albino mouse at 25 mg/kg, po after 360 mins relative to control; type: functional; conditions: 6 h; procedure, shortened: as §1
Mus musculus [35] = assay: Inhibition of carrageenan-induced paw edema in Swiss albino mouse at 50 mg/kg, po after 90 mins relative to control; type: functional; conditions: 1.5 h
Procedure, shortened: (§5)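 Mice, n = 6 per group. Test agent given orally as a suspension in 0.5% sodium CMC in distilled water; controls received vehicle only. Afterwards, 0.5 mg/25 ll carrageenan in saline (154 mM NaCl) injected subplantar into the right hind paw, saline into the left. Right-minus-left footpad thickness measured by dial gauge caliper every 90 min for 6 h. Inhibition is relative to vehicle-control group means.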

Mus musculus [36] = assay: Inhibition of carrageenan-induced paw edema in Swiss albino mouse at 50 mg/kg, po after 180 mins relative to control; type: functional; conditions: 3 h; procedure, shortened: as §1
Mus musculus [37] = assay: Inhibition of carrageenan-induced paw edema in Swiss albino mouse at 50 mg/kg, po after 270 mins relative to control; type: functional; conditions: 4.5 h; procedure, shortened: as §5
Mus musculus [38] = assay: Inhibition of carrageenan-induced paw edema in Swiss albino mouse at 50 mg/kg, po after 360 mins relative to control; type: functional; conditions: 6 h; procedure, shortened: as §5
Mus musculus [39] = assay: Acute toxicity in Swiss albino mouse assessed as lethal effect at 25 mg/kg/day, po after 72 hrs; type: organism-based; design: route oral; conditions: in vivo
Procedure, shortened: (§6)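 Oral single dose suspended in 0.5% carboxymethylcellulose, given after a 24 h fast; food and water returned 1 h after dosing. Vehicle-only controls. Mice observed at 1 h, then once daily for 72 h, for toxic signs and mortality.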

Mus musculus [40] = assay: Acute toxicity in Swiss albino mouse assessed as lethal effect at 50 mg/kg/day, po after 72 hrs; type: organism-based; design: route oral; conditions: in vivo; procedure, shortened: as §6
Mus musculus [41] = assay: Acute toxicity in Swiss albino mouse assessed as lethal effect at 100 mg/kg/day, po after 72 hrs; type: organism-based; design: route oral; conditions: in vivo; procedure, shortened: as §6
Mus musculus [42] = assay: Acute toxicity in Swiss albino mouse assessed as lethal effect at 200 mg/kg/day, po after 72 hrs; type: organism-based; design: route oral; conditions: in vivo; procedure, shortened: as §6
Mus musculus [43] = assay: Antiinflammatory activity against carrageenan-induced paw edema in Swiss albino mouse assessed as swelling thickness at 50 mg/kg, po after 90 mins; type: functional; procedure, shortened: as §1

CCSc1nc(-c2ccccc2Cl)n[nH]1
Activity (Mus musculus [1]): 33.2 10^-2mm | Activity (Mus musculus [2]): 37.8 10^-2mm | Activity (Mus musculus [3]): 42.2 10^-2mm | Activity (Mus musculus [4]): 47.5 10^-2mm | inhibition in vivo at 100 mg/kg (Mus musculus [5]): 25.9% | inhibition in vivo at 100 mg/kg (Mus musculus [6]): 26.6% | inhibition in vivo at 100 mg/kg (Mus musculus [7]): 28.2% | inhibition in vivo at 100 mg/kg (Mus musculus [8]): 30.9% | Activity (Mus musculus [9]): 48.5 | Activity (Mus musculus [10]): 37.8 | Activity (Mus musculus [11]): 35.2 | Activity (Mus musculus [12]): 41.3 | inhibition in vivo at 25 mg/kg (Mus musculus [13]): 5.6% | inhibition in vivo at 50 mg/kg (Mus musculus [14]): 26.4% | inhibition in vivo at 100 mg/kg (Mus musculus [15]): 25.6% | inhibition in vivo at 200 mg/kg (Mus musculus [16]): 19.6% | Activity (Mus musculus [17]): Active | Activity (Mus musculus [18]): Active | Activity (Mus musculus [19]): Active | Activity (Mus musculus [20]): 49.3 10^-2mm | Activity (Mus musculus [21]): 54.8 10^-2mm | Activity (Mus musculus [22]): 60.5 10^-2mm | Activity (Mus musculus [23]): 68.9 10^-2mm | Activity (Mus musculus [24]): 42.8 10^-2mm | Activity (Mus musculus [25]): 46.8 10^-2mm | Activity (Mus musculus [26]): 50.7 10^-2mm | Activity (Mus musculus [27]): 55.8 10^-2mm | Activity (Mus musculus [28]): 61.2 10^-2mm | Activity (Mus musculus [29]): 67.9 10^-2mm | Activity (Mus musculus [30]): 75.9 10^-2mm | inhibition in vivo at 25 mg/kg (Mus musculus [31]): 7.3% | inhibition in vivo at 25 mg/kg (Mus musculus [32]): 7.7% | inhibition in vivo at 25 mg/kg (Mus musculus [33]): 6.6% | inhibition in vivo at 25 mg/kg (Mus musculus [34]): 4.3% | inhibition in vivo at 50 mg/kg (Mus musculus [35]): 15% | inhibition in vivo at 50 mg/kg (Mus musculus [36]): 27.9% | inhibition in vivo at 50 mg/kg (Mus musculus [37]): 27.8% | inhibition in vivo at 50 mg/kg (Mus musculus [38]): 29.6% | Activity (Mus musculus [39]): Non-toxic | Activity (Mus musculus [40]): Non-toxic | Activity (Mus musculus [41]): Non-toxic | Activity (Mus musculus [42]): Non-toxic | Activity (Mus musculus [43]): 45.2 10^-2mm
